Data reported in ChEMBL document CHEMBL5352422, “Development of l-Dopa-containing diketopiperazines as blood-brain barrier shuttle” (Eur J Med Chem, 2022).
Values after ≈ are worked out from the molar mass of the structure shown.

Tests used:
[1] = Antioxidant activity against rat Cerebral cortex cell assessed as trolox equivalent of total antioxidant capacity at 10 nM incubated for 24 hrs (14.7 to 27.5 mmolequiv/L ); assay type: functional, Cerebral cortex neuron
[2] = Antioxidant activity against rat Cerebral cortex cell assessed as trolox equivalent of total antioxidant capacity at 50 nM incubated for 24 hrs (14.7 to 27.5 mmolequiv/L ); assay type: functional, Cerebral cortex neuron
[3] = Antioxidant activity against rat Cerebral cortex cell assessed as trolox equivalent of total antioxidant capacity at 250 nM incubated for 24 hrs (14.7 to 27.5 mmolequiv/L ); assay type: functional, Cerebral cortex neuron
[4] = Antioxidant activity against Primary human whole blood cell assessed as trolox equivalent of total antioxidant capacity at 250 nM incubated for 24 hrs (19.3 to 32.5 mmolequiv/L ); assay type: functional
[5] = Antioxidant activity against rat Cerebral cortex cell assessed as H2O2 equivalent of total oxidative stress at 10 nM incubated for 24 hrs (0.7 to 2.3 micromolequiv/L); assay type: functional, Cerebral cortex neuron
[6] = Antioxidant activity against rat Cerebral cortex cell assessed as H2O2 equivalent of total oxidative stress at 50 nM incubated for 24 hrs (0.7 to 2.3 micromolequiv/L); assay type: functional, Cerebral cortex neuron
[7] = Antioxidant activity against rat Cerebral cortex cell assessed as H2O2 equivalent of total oxidative stress at 100 nM incubated for 24 hrs (0.7 to 2.3 micromolequiv/L); assay type: functional, Cerebral cortex neuron
[8] = Antioxidant activity against rat Cerebral cortex cell assessed as H2O2 equivalent of total oxidative stress at 500 nM incubated for 24 hrs (0.7 to 2.3 micromolequiv/L); assay type: functional, Cerebral cortex neuron
[9] = Antioxidant activity against Primary human whole blood cell assessed as H2O2 equivalent of total oxidative stress at 10 nM incubated for 24 hrs (0.6 to 1.9 micromolequiv/L); assay type: functional
[10] = Antioxidant activity against Primary human whole blood cell assessed as H2O2 equivalent of total oxidative stress at 100 nM incubated for 24 hrs (0.6 to 1.9 micromolequiv/L); assay type: functional
[11] = Antioxidant activity against Primary human whole blood cell assessed as H2O2 equivalent of total oxidative stress at 250 nM incubated for 24 hrs (0.6 to 1.9 micromolequiv/L); assay type: functional
[12] = Induction of DNA damage in rat Cerebral cortex cell assessed as 8-OH-dG adducts formation at 250 nM incubated for 24 hrs by […] (reference value: 0.14 to 1.92 pg/ml); assay type: functional, Cerebral cortex neuron
[13] = Induction of DNA damage in Primary human whole blood cell assessed as 8-OH-dG adducts formation at 50 nM incubated for 24 hrs by […] (reference value: 0.12 to 2.21 pg/ml); assay type: functional
[14] = Induction of DNA damage in Primary human whole blood cell assessed as 8-OH-dG adducts formation at 250 nM incubated for 24 hrs by […] (reference value: 0.12 to 2.21 pg/ml); assay type: functional
[15] = Induction of DNA damage in rat Cerebral cortex cell assessed as total DNA damage score at 10 nM incubated for 24 hrs by Comet assay (reference value: 36.8 to 89.2); assay type: functional, Cerebral cortex neuron
[16] = Induction of DNA damage in rat Cerebral cortex cell assessed as total DNA damage score at 50 nM incubated for 24 hrs by Comet assay (reference value: 36.8 to 89.2); assay type: functional, Cerebral cortex neuron
[17] = Induction of DNA damage in rat Cerebral cortex cell assessed as total DNA damage score at 100 nM incubated for 24 hrs by Comet assay (reference value: 36.8 to 89.2); assay type: functional, Cerebral cortex neuron
[18] = Induction of DNA damage in rat Cerebral cortex cell assessed as total DNA damage score at 250 nM incubated for 24 hrs by Comet assay (reference value: 36.8 to 89.2); assay type: functional, Cerebral cortex neuron
[19] = Induction of DNA damage in Primary human whole blood cell assessed as total DNA damage score at 100 nM incubated for 24 hrs by Comet assay (reference value: 35.4 to 77.9); assay type: functional
[20] = Induction of DNA damage in Primary human whole blood cell assessed as total DNA damage score at 500 nM incubated for 24 hrs by Comet assay (reference value: 35.4 to 77.9); assay type: functional
[21] = Genotoxicity in human Lymphocyte assessed as sister chromatid exchange measured per cells at 10 nM incubated for 72 hrs giemsa staining based fluorescence method (reference value: 6.6 to 14.3); assay type: toxicity, cell-based; details: 0.01 µM
[22] = Genotoxicity in human Lymphocyte assessed as sister chromatid exchange measured per cells at 250 nM incubated for 72 hrs giemsa staining based fluorescence method (reference value: 6.6 to 14.3); assay type: toxicity, cell-based; details: 0.25 µM
[23] = Genotoxicity in human Lymphocyte assessed as micronuclei formation measured per 1000 cells at 50 nM incubated for 72 hrs giemsa staining based analysis (reference value: 4.5 to 17.9); assay type: toxicity, cell-based; details: 0.05 µM
Outline: (§1)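 Human whole-blood lymphocyte cultures with phytohemagglutinin, incubated with compound for 72 h at 37 °C. Cytochalasin B added at 44 h. Cells fixed in ice-cold methanol/acetic acid 1:1, cytospun, Giemsa-stained. At least 1000 binucleated lymphocytes per concentration scored for micronuclei by one observer.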

[24] = Genotoxicity in human Lymphocyte assessed as micronuclei formation measured per 1000 cells at 100 nM incubated for 72 hrs giemsa staining based analysis (reference value: 4.5 to 17.9); assay type: toxicity, cell-based; details: 0.1 µM; outline: as §1
[25] = Solubility of the compound in water by HPLC-UV analysis; assay type: physicochemical
[26] = Stability of the compound in stimulated intestinal fluid at 10 mg/ml pancreatin by measuring half life measured upto 180 mins by HPLC analysis; assay type: ADME; details: simulated intestinal fluid with pancreatin
Outline: (§2)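 USP simulated intestinal fluid containing pancreatin, in a 37 °C shaking water bath. Samples at 0, 60, 120 and 180 min were quenched with ice-cold acetonitrile containing 0.5% formic acid, centrifuged at 4 °C for 10 min, filtered and analyzed by HPLC. Means of three experiments ± SD.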

[27] = Stability in human plasma assessed as half life by HPLC method; assay type: ADME, cell-free
Outline: (§3)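 Stock added to 37 °C human plasma diluted with 0.02 M phosphate buffer pH 7.4 to 80% plasma. Aliquots taken over time were quenched with 0.01 M HCl in methanol, centrifuged 5 min at 5000 g, and supernatant analyzed by HPLC-UV. t1/2 and k_obs are means of three experiments ± SD.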

[28] = Stability of the compound in stimulated gastric fluid at 10 mg/ml pepsin by measuring observed rate constant measured upto 60 mins by HPLC analysis; assay type: ADME; details: simulated gi fluid, 1 h
Outline: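 USP simulated gastric fluid containing pepsin, preheated, in a 37 °C shaking water bath. Samples at 0, 15, 30 and 60 min were deproteinized with ice-cold acetonitrile containing 0.5% formic acid, centrifuged at 4 °C, filtered and analyzed by HPLC. Means of three experiments.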

[29] = Stability of the compound in stimulated intestinal fluid at 10 mg/ml pancreatin by measuring observed rate constant measured upto 180 mins by HPLC analysis; assay type: ADME; details: simulated gi fluid, 3 h; outline: as §2
[30] = Stability in human plasma assessed as observed rate constant by HPLC method; assay type: ADME, cell-free; outline: as §3
[31] = Effective permeability of compound at 500 uM incubated for 18 hrs by […] method; assay type: ADME; details: read-out: Peff
Outline: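 PAMPA-BBB: donor contained compound at 500 µM final in PBS pH 7.4 with 20% v/v MeOH. Incubated 18 h. Donor and acceptor concentrations measured by HPLC; effective permeability Pe (cm/s) calculated.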

In the case of `C#CCSC[C@H]1NC(=O)[C@H](Cc2ccc(OC(C)=O)c(OC(C)=O)c2)NC1=O`, the Activity [1] is reported as 14.7 mmolequiv/L, the Activity [2] is reported as 15.5 mmolequiv/L and the Activity [3] is reported as 15.4 mmolequiv/L. For the same compound, the Activity [4] was 19.8 mmolequiv/L, the Activity [5] was 0.7 umolequiv/L and the Activity [6] was 0.6 umolequiv/L. For the same compound, the Activity [7] was 0.6 umolequiv/L, the Activity [8] was 0.6 umolequiv/L and the Activity [9] was 0.6 umolequiv/L. For the same compound, the Activity [10] was 0.6 umolequiv/L, the Activity [11] was 0.7 umolequiv/L and the Activity [12] was 0.14 pg/mL. The Activity [13] was 0.11 pg/mL, the Activity [14] was 0.13 pg/mL and the Activity [15] was 36.9. For the same compound, the Activity [16] was 37.2, the Activity [17] was 37.8 and the Activity [18] was 37.6. For the same compound, the Activity [19] was 35.6, the Activity [20] was 36.3 and the Activity [21] was 6.5. It also gave an Activity [22] of 7.1, an Activity [23] of 4.8 and an Activity [24] of 4.9. It also gave a solubility [25] of 630 µg/mL (≈ 1560 µM), a half-life [26] of 3.51 h and a half-life [27] of 2.09 h. It also gave a Kobs [28] of 0.008 h⁻¹, a Kobs [29] of 0.198 h⁻¹ and a Kobs [30] of 0.332 h⁻¹. It also gave a Papp at 18 h, 500 µM [31] of 4.88 ×10⁻⁶ cm/s.
Compound `C=CCSC[C@H]1NC(=O)[C@H](Cc2ccc(OC(C)=O)c(OC(C)=O)c2)NC1=O` has an Activity [1] of 15.1 mmolequiv/L, an Activity [2] of 14.3 mmolequiv/L and an Activity [3] of 14.7 mmolequiv/L. It also gave an Activity [4] of 18.8 mmolequiv/L, an Activity [5] of 0.7 umolequiv/L and an Activity [6] of 0.7 umolequiv/L. The Activity [7] was 0.7 umolequiv/L, the Activity [8] was 0.7 umolequiv/L and the Activity [9] was 0.6 umolequiv/L. For the same compound, the Activity [10] was 0.7 umolequiv/L, the Activity [11] was 0.7 umolequiv/L and the Activity [12] was 0.15 pg/mL. It also gave an Activity [13] of 0.12 pg/mL, an Activity [14] of 0.12 pg/mL and an Activity [15] of 36.3. It also gave an Activity [16] of 36.4, an Activity [17] of 37.1 and an Activity [18] of 37.4. It also gave an Activity [19] of 35.5, an Activity [20] of 36.1 and an Activity [21] of 6.8. The Activity [22] was 7.1, the Activity [23] was 4.9 and the Activity [24] was 5. For the same compound, the solubility [25] was 323 µg/mL (≈ 795 µM), the half-life [26] was 0.68 h and the half-life [27] was 0.096 h. The Kobs [28] was 0.029 h⁻¹, the Kobs [29] was 1.03 h⁻¹ and the Kobs [30] was 7.22 h⁻¹. It also gave a Papp at 18 h, 500 µM [31] of 2.42 ×10⁻⁶ cm/s.
